Each block holds one molecule with its values, some of them ahead of it. Activity calls are given as the source filed them. No cut-off for these calls is given here.
Experiments:
[1] = tested on: HepG2; assay: Antiproliferative activity against human HepG2 cells by MTT assay; type: functional, cell-based
Outline: (§1)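 MTT assay. Cells were grown in DMEM/RPMI 1640 with 10% FBS, penicillin and streptomycin at 37 °C under 5% CO2. After a PBS wash, cells got 0.5 mg/mL MTT for 3 h at 37 °C. Formazan was dissolved in DMSO and absorbance read at 570 nm. Inhibition was expressed as a percentage and IC50 calculated. Means ± SD come from three separate experiments.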

[2] = Antiproliferative activity against rat 9L-2 cells by MTT assay; type: functional, cell-based; outline: as §1
[3] = Cytotoxicity against human CCD-841 cells by MTT assay; type: cell-based; outline: as §1
[4] = Dissociation constant, pKa of the compound; type: physicochemical
[5] = tested on: HT-29; assay: Antiproliferative activity against human HT-29 cells by MTT assay; type: functional, cell-based; outline: as §1
[6] = tested on: HT-29; assay: Induction of apoptosis in human HT-29 cells assessed as increase in cleaved caspase-3 protein level at 10 uM incubated for 72 hrs by Western blot analysis; type: functional, cell-based
Outline: (§2)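 HT29 cells (1.5 × 10^5/mL) treated 72 h with compound or vehicle. Lysates loaded at 0.05 mg/lane on 12% SDS-PAGE, transferred to nitrocellulose, blocked in 5% non-fat milk. Probed with antibodies to Bax, Bcl-2, cleaved caspase-3, cleaved PARP, LC3, p62 and beclin-1. Bands quantified relative to β-actin; three independent assays, means ± SD.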

[7] = tested on: HT-29; assay: Induction of apoptosis in human HT-29 cells assessed as increase in Bax protein level at 10 uM incubated for 72 hrs by Western blot analysis; type: functional, cell-based; outline: as §2
[8] = tested on: HT-29; assay: Induction of autophagy in human HT-29 cells assessed as reduction in p62 protein level at 10 uM incubated for 72 hrs by Western blot analysis; type: functional, cell-based; outline: as §2
[9] = tested on: HT-29; assay: Induction of apoptosis in human HT-29 cells at 10 uM incubated for 72 hrs by FITC-AnnexinV/PI staining based flow cytometry relative to control; type: functional
Outline: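 HT29 cells cultured 12 h, then exposed to compound or vehicle for 72 h. Harvested cells stained with Annexin V plus a viability dye for 15 min at 37 °C. Percentage of apoptotic cells determined by flow cytometry; means ± SD from three separate experiments, compared with control.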

[10] = tested on: HT-29; assay: Induction of autophagy in human HT-29 cells assessed as increase in LC3-II protein level at 10 uM incubated for 72 hrs by Western blot analysis; type: functional, cell-based; outline: as §2
[11] = tested on: HT-29; assay: Induction of apoptosis in human HT-29 cells assessed as increase in cleaved PARP protein level at 10 uM incubated for 72 hrs by Western blot analysis; type: functional, cell-based; outline: as §2
[12] = tested on: HT-29; assay: Induction of apoptosis in human HT-29 cells assessed as reduction in Bcl2 protein level at 10 uM incubated for 72 hrs by Western blot analysis; type: functional, cell-based; outline: as §2
[13] = tested on: HT-29; assay: Induction of autophagy in human HT-29 cells assessed as increase in Beclin-1 protein level at 10 uM incubated for 72 hrs by Western blot analysis; type: functional, cell-based; outline: as §2
[14] = tested on: HT-29; assay: Induction of autophagy in human HT-29 cells assessed as increase in Beclin-1 protein level at 2.5 uM incubated for 72 hrs by Western blot analysis; type: functional, cell-based
Outline: (§3)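 HT29 cells (1.5×10^5/mL) were treated for 72 h and lysed. Lysate (0.05 mg/lane) was run on 12% SDS-PAGE and transferred to nitrocellulose. After blocking in 5% non-fat milk, blots were probed for Bax, Bcl-2, cleaved caspase-3, cleaved PARP, LC3, p62 and beclin-1. Levels were normalised to β-actin, and means ± SD taken from three independent assays.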

[15] = tested on: HT-29; assay: Induction of apoptosis in human HT-29 cells assessed as increase in Bax protein level at 2.5 uM incubated for 72 hrs by Western blot analysis; type: functional, cell-based; outline: as §3
[16] = tested on: HT-29; assay: Induction of apoptosis in human HT-29 cells assessed as reduction in Bcl2 protein level at 2.5 uM incubated for 72 hrs by Western blot analysis; type: functional, cell-based; outline: as §3
[17] = tested on: HT-29; assay: Antitumor activity against human HT-29 cells xenografted in nude BALB/c mouse assessed as reduction in tumor volume at 40 mg/kg, ip dosed every day for 21 days; type: functional, organism-based
[18] = tested on: HT-29; assay: Induction of apoptosis in human HT-29 cells at 2.5 uM incubated for 72 hrs by FITC-AnnexinV/PI staining based flow cytometry relative to control; type: functional
Outline: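 HT29 cells were cultured 12 h, then exposed to compound (0.4, 1.0, 2.5 µM) or vehicle for 72 h. Harvested cells were stained with Annexin V and PI, and apoptotic cell percentages measured by flow cytometry. Means ± SD come from three separate experiments.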

[19] = tested on: HT-29; assay: Antitumor activity against human HT-29 cells xenografted in nude BALB/c mouse assessed as tumor weight level at 40 mg/kg, ip dosed every day for 21 days (reference value: 1.49 +/- 0.27 g); type: functional
[20] = tested on: HT-29; assay: Induction of autophagy in human HT-29 cells assessed as increase in LC3-II protein level at 2.5 uM incubated for 72 hrs by Western blot analysis; type: functional, cell-based; outline: as §3
[21] = tested on: HT-29; assay: Induction of apoptosis in human HT-29 cells assessed as increase in cleaved caspase-3 protein level at 2.5 uM incubated for 72 hrs by Western blot analysis; type: functional, cell-based; outline: as §3
[22] = tested on: HT-29; assay: Induction of apoptosis in human HT-29 cells assessed as increase in cleaved PARP protein level at 2.5 uM incubated for 72 hrs by Western blot analysis; type: functional, cell-based; outline: as §3
[23] = tested on: HT-29; assay: Induction of autophagy in human HT-29 cells assessed as reduction in p62 protein level at 2.5 uM incubated for 72 hrs by Western blot analysis; type: functional, cell-based
Outline: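 HT29 cells (1.5×10^5/mL) exposed to compound or vehicle for 72 h, then lysed. Lysates (0.05 mg/lane) run on 12% SDS-PAGE, transferred to nitrocellulose, blocked with 5% non-fat milk and probed for LC3, p62, beclin-1 and β-actin. Bands quantified relative to β-actin, with LC3-II/LC3-I ratio also calculated; means ± SD from three independent assays.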

IC50 [1]: 2.69 µM | pKa [4]: 5.3 | IC50 [5]: 1.45 µM
Compound: COc1cc(-c2nc(N(C(=O)OCC3=CCCCC3=O)C(=O)OCC3=CCCCC3=O)cc3c2[nH]c2ccccc23)cc(OC)c1OC
IC50 [2]: 4.85 µM | IC50 [3]: 28.1 µM

Compound: COc1ccc2c(c1)[nH]c1c(C)nccc12 [HARMINE]
Activity [6]: Active | Activity [7]: Active | Activity [8]: Active | Activity [9]: 20.9% | Activity [10]: Active | IC50 [1]: 49.6 µM | IC50 [2]: 47.8 µM | IC50 [3]: > 50 µM | Activity [11]: Active | IC50 [5]: 41.8 µM | Activity [12]: Active | Activity [13]: Active

IC50 [1]: 17.1 µM | IC50 [5]: 13.5 µM
Compound: COc1cc(-c2nc(N)cc3c2[nH]c2ccccc23)cc(OC)c1OC

IC50 [1]: 5.93 µM | IC50 [5]: 4.37 µM
Compound: C/C=C/C(=O)OCC1=CCCCC1=O
Activity [14]: Active | Activity [15]: Active | Activity [16]: Active | Activity [17]: Active | Activity [18]: 28.8% | Activity [19]: 0.81 g | Activity [20]: Active | Activity [21]: Active | IC50 [2]: 7.79 µM | IC50 [3]: 7.83 µM | Activity [22]: Active | Activity [23]: Active
